The source made the active and inactive calls. The rule behind the calls is not given here.
Columns and labels:
Format in all cases: nucleic-acid assay
Details in all cases: Bos taurus
Nucleic Acid [1] = experiment: Binding affinity to calf thymus DNA assessed as melting temperature at 5 to 10 uM by thermal denaturation analysis
Summary of the method: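 Thermal melting of CT-DNA (50 μM) in phosphate buffer pH 7.2, with and without compound (5–10 μM). Absorbance at 260 nm followed across temperatures. Tm taken as the point of 50% strand separation, with curve width from the 10–90% absorbance rise.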

Nucleic Acid [2] = experiment: Binding affinity to calf thymus DNA assessed as intrinsic binding constant by UV-visible absorption spectroscopy
Summary of the method: (§1)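 CT-DNA checked for purity by A260/A280; concentration per nucleotide from extinction coefficient at 260 nm (6600 M-1 cm-1). Compound held constant at 30 μM in 50% DMSO/phosphate buffer, pH 7.2 (5 mM in one passage, 0.2 M in another). DNA titrated from 0 to 100 μM, spectra recorded after each addition once equilibrated.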

Nucleic Acid [3] = experiment: Binding affinity to calf thymus DNA assessed as bathochromic shift at 30 uM by UV-visible absorption spectroscopy; summary of the method: as §1
Nucleic Acid [4] = experiment: Binding affinity to calf thymus DNA assessed as hypochromicity at 30 uM by UV-visible absorption spectroscopy; summary of the method: as §1
Nucleic Acid [5] = experiment: Binding affinity to calf thymus DNA assessed as increase in viscosity of short, rod-like DNA at compound to DNA ratio of 0.2 to 1.4 by viscometer
Summary of the method: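 Viscometer titration of CT-DNA solution (496.2 μmol/L) in phosphate buffer pH 7.2 with increasing compound concentrations. Flow time measured at 25 °C in an Ostwald viscometer, with the same method for each compound.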

| Tm (Nucleic Acid [1]) | Kb (Nucleic Acid [2]) | Activity (Nucleic Acid [3]) | Activity (Nucleic Acid [4]) | Activity (Nucleic Acid [5]) | Structure (SMILES) |
| --- | --- | --- | --- | --- | --- |
| 80 °C | 5.21 ×10⁵ /M | Active | Active | Active | CCCCc1nc(Cl)c(/C=C2/C(=O)N(c3ccccc3)N=C2C)[nH]1 |
| 82 °C | 5.7 ×10⁵ /M | Active | Active | Active | CCCCc1nc(Cl)c([C@@H]2[C@H]3C(C)=NN(c4ccccc4)C3=Nc3c(/N=N/c4ccc(Cl)cc4)c(N)nn32)[nH]1 |

— ChEMBL document CHEMBL2203253, “An ecofriendly synthesis and DNA binding interaction study of some pyrazolo [1,5-a]pyrimidines derivatives” (Bioorg Med Chem Lett, 2012)
